System: HEK-293T
Assay: Multiplex assay against HEK293T
Format: toxicity, cell-based
Settings: human
How it was run: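 Compound was added to live cells that had been stained at seeding with Hoechst33342, BioTracker Green Microtubule Cytoskeleton Dye, MitoTracker Red and Annexin V Alexa Fluor 680, and imaging followed on a CQ1 microscope at 37°C and 5% CO2. CellPathfinder machine-learning gating divided cells into Hoechst high-intensity objects or normal cells, normal cells into healthy, pyknosed or fragmented nuclei, and pyknosed cells into mitotic or apoptotic. Tubulin, mitochondrial-mass and membrane-permeability phenotypes are per cents of healthy-nucleus cells.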

[1] = 12 h, 1 µM, compound concentration 1 uM, replicate 1
[2] = 12 h, 1 µM, compound concentration 1 uM, replicate 2
[3] = 12 h, 10 µM, compound concentration 10 uM, replicate 1
[4] = 12 h, 10 µM, compound concentration 10 uM, replicate 2
[5] = 24 h, 1 µM, compound concentration 1 uM, replicate 1
[6] = 24 h, 1 µM, compound concentration 1 uM, replicate 2
[7] = 24 h, 10 µM, compound concentration 10 uM, replicate 1
[8] = 24 h, 10 µM, compound concentration 10 uM, replicate 2
[9] = 48 h, 1 µM, compound concentration 1 uM, replicate 1
[10] = 48 h, 1 µM, compound concentration 1 uM, replicate 2
[11] = 48 h, 10 µM, compound concentration 10 uM, replicate 1
[12] = 48 h, 10 µM, compound concentration 10 uM, replicate 2

C[C@@H]1C[C@H]2[C@@H]3CCC4=CC(=O)C=C[C@]4(C)[C@@]3(F)[C@@H](O)C[C@]2(C)[C@@]1(O)C(=O)CO [DEXAMETHASONE]
Population Apoptotic (%) [1]: 37%
Population Fragmented Nuclei (%) [1]: 8%
Population Healthy Nuclei (%) [1]: 78%
Population Hoechst High Intensity Objects (%) [1]: 2%
Population Membrane Permeable-Phenotype (%) [1]: 1%
Population Mitochondria Different-Phenotype (%) [1]: 45%
Population Mitotic Cells (%) [1]: 62%
Population Normal (%) [1]: 97%
Population Pyknosed Nuclei (%) [1]: 12%
Population Tubulin-Different-Phenotype (%) [1]: 24%
Total Cell Count [1]: 420
Population Apoptotic (%) [2]: 53%
Population Fragmented Nuclei (%) [2]: 7%
Population Healthy Nuclei (%) [2]: 80%
Population Hoechst High Intensity Objects (%) [2]: 8%
Population Membrane Permeable-Phenotype (%) [2]: 0%
Population Mitochondria Different-Phenotype (%) [2]: 62%
Population Mitotic Cells (%) [2]: 46%
Population Normal (%) [2]: 91%
Population Tubulin-Different-Phenotype (%) [2]: 26%
Total Cell Count [2]: 372
Population Apoptotic (%) [3]: 37%
Population Fragmented Nuclei (%) [3]: 7%
Population Healthy Nuclei (%) [3]: 79%
Population Hoechst High Intensity Objects (%) [3]: 6%
Population Membrane Permeable-Phenotype (%) [3]: 0%
Population Mitochondria Different-Phenotype (%) [3]: 44%
Population Mitotic Cells (%) [3]: 62%
Population Normal (%) [3]: 93%
Population Pyknosed Nuclei (%) [3]: 13%
Population Tubulin-Different-Phenotype (%) [3]: 33%
Total Cell Count [3]: 374
Population Apoptotic (%) [4]: 44%
Population Fragmented Nuclei (%) [4]: 5%
Population Healthy Nuclei (%) [4]: 81%
Population Hoechst High Intensity Objects (%) [4]: 14%
Population Mitochondria Different-Phenotype (%) [4]: 69%
Population Mitotic Cells (%) [4]: 55%
Population Normal (%) [4]: 85%
Population Tubulin-Different-Phenotype (%) [4]: 39%
Total Cell Count [4]: 436
Population Apoptotic (%) [5]: 31%
Population Fragmented Nuclei (%) [5]: 9%
Population Healthy Nuclei (%) [5]: 78%
Population Hoechst High Intensity Objects (%) [5]: 4%
Population Membrane Permeable-Phenotype (%) [5]: 0%
Population Mitochondria Different-Phenotype (%) [5]: 30%
Population Mitotic Cells (%) [5]: 68%
Population Normal (%) [5]: 95%
Population Pyknosed Nuclei (%) [5]: 12%
Population Tubulin-Different-Phenotype (%) [5]: 17%
Total Cell Count [5]: 569
Population Apoptotic (%) [6]: 42%
Population Fragmented Nuclei (%) [6]: 12%
Population Healthy Nuclei (%) [6]: 79%
Population Hoechst High Intensity Objects (%) [6]: 7%
Population Mitochondria Different-Phenotype (%) [6]: 45%
Population Mitotic Cells (%) [6]: 57%
Population Normal (%) [6]: 92%
Population Pyknosed Nuclei (%) [6]: 8%
Total Cell Count [6]: 499
Population Apoptotic (%) [7]: 36%
Population Fragmented Nuclei (%) [7]: 8%
Population Healthy Nuclei (%) [7]: 74%
Population Hoechst High Intensity Objects (%) [7]: 6%
Population Membrane Permeable-Phenotype (%) [7]: 0%
Population Mitochondria Different-Phenotype (%) [7]: 30%
Population Mitotic Cells (%) [7]: 63%
Population Normal (%) [7]: 93%
Population Pyknosed Nuclei (%) [7]: 16%
Population Tubulin-Different-Phenotype (%) [7]: 29%
Total Cell Count [7]: 453
Population Apoptotic (%) [8]: 44%
Population Fragmented Nuclei (%) [8]: 9%
Population Healthy Nuclei (%) [8]: 79%
Population Hoechst High Intensity Objects (%) [8]: 15%
Population Mitochondria Different-Phenotype (%) [8]: 43%
Population Mitotic Cells (%) [8]: 56%
Population Normal (%) [8]: 84%
Population Pyknosed Nuclei (%) [8]: 11%
Population Tubulin-Different-Phenotype (%) [8]: 22%
Total Cell Count [8]: 513
Population Apoptotic (%) [9]: 30%
Population Fragmented Nuclei (%) [9]: 15%
Population Healthy Nuclei (%) [9]: 77%
Population Hoechst High Intensity Objects (%) [9]: 1%
Population Membrane Permeable-Phenotype (%) [9]: 1%
Population Mitochondria Different-Phenotype (%) [9]: 18%
Population Mitotic Cells (%) [9]: 69%
Population Normal (%) [9]: 98%
Population Pyknosed Nuclei (%) [9]: 7%
Population Tubulin-Different-Phenotype (%) [9]: 12%
Total Cell Count [9]: 915
Population Apoptotic (%) [10]: 27%
Population Healthy Nuclei (%) [10]: 78%
Population Hoechst High Intensity Objects (%) [10]: 3%
Population Membrane Permeable-Phenotype (%) [10]: 0%
Population Mitochondria Different-Phenotype (%) [10]: 27%
Population Mitotic Cells (%) [10]: 72%
Population Normal (%) [10]: 96%
Population Pyknosed Nuclei (%) [10]: 6%
Population Tubulin-Different-Phenotype (%) [10]: 15%
Total Cell Count [10]: 685
Population Apoptotic (%) [11]: 25%
Population Fragmented Nuclei (%) [11]: 15%
Population Healthy Nuclei (%) [11]: 76%
Population Hoechst High Intensity Objects (%) [11]: 3%
Population Membrane Permeable-Phenotype (%) [11]: 0%
Population Mitochondria Different-Phenotype (%) [11]: 18%
Population Mitotic Cells (%) [11]: 75%
Population Normal (%) [11]: 96%
Population Pyknosed Nuclei (%) [11]: 7%
Population Tubulin-Different-Phenotype (%) [11]: 14%
Total Cell Count [11]: 760
Population Apoptotic (%) [12]: 50%
Population Fragmented Nuclei (%) [12]: 16%
Population Hoechst High Intensity Objects (%) [12]: 6%
Population Mitochondria Different-Phenotype (%) [12]: 28%
Population Mitotic Cells (%) [12]: 49%
Population Normal (%) [12]: 93%
Population Tubulin-Different-Phenotype (%) [12]: 19%
Total Cell Count [12]: 756

O=C(O)Cc1ccccc1Nc1c(Cl)cccc1Cl [DICLOFENAC]
Population Apoptotic (%) [1]: 36%
Population Fragmented Nuclei (%) [1]: 7%
Population Healthy Nuclei (%) [1]: 77%
Population Hoechst High Intensity Objects (%) [1]: 5%
Population Membrane Permeable-Phenotype (%) [1]: 0%
Population Mitochondria Different-Phenotype (%) [1]: 53%
Population Mitotic Cells (%) [1]: 63%
Population Normal (%) [1]: 94%
Population Pyknosed Nuclei (%) [1]: 14%
Population Tubulin-Different-Phenotype (%) [1]: 32%
Total Cell Count [1]: 376
Population Apoptotic (%) [2]: 52%
Population Healthy Nuclei (%) [2]: 79%
Population Hoechst High Intensity Objects (%) [2]: 10%
Population Mitochondria Different-Phenotype (%) [2]: 61%
Population Mitotic Cells (%) [2]: 47%
Population Normal (%) [2]: 89%
Population Pyknosed Nuclei (%) [2]: 13%
Population Tubulin-Different-Phenotype (%) [2]: 23%
Total Cell Count [2]: 324
Population Apoptotic (%) [3]: 30%
Population Fragmented Nuclei (%) [3]: 7%
Population Healthy Nuclei (%) [3]: 77%
Population Hoechst High Intensity Objects (%) [3]: 6%
Population Membrane Permeable-Phenotype (%) [3]: 0%
Population Mitochondria Different-Phenotype (%) [3]: 45%
Population Mitotic Cells (%) [3]: 69%
Population Normal (%) [3]: 93%
Population Pyknosed Nuclei (%) [3]: 14%
Population Tubulin-Different-Phenotype (%) [3]: 35%
Total Cell Count [3]: 480
Population Apoptotic (%) [4]: 57%
Population Healthy Nuclei (%) [4]: 75%
Population Hoechst High Intensity Objects (%) [4]: 14%
Population Mitochondria Different-Phenotype (%) [4]: 68%
Population Mitotic Cells (%) [4]: 42%
Population Normal (%) [4]: 85%
Population Pyknosed Nuclei (%) [4]: 17%
Total Cell Count [4]: 370
Population Apoptotic (%) [5]: 30%
Population Fragmented Nuclei (%) [5]: 7%
Population Healthy Nuclei (%) [5]: 76%
Population Hoechst High Intensity Objects (%) [5]: 3%
Population Membrane Permeable-Phenotype (%) [5]: 0%
Population Mitochondria Different-Phenotype (%) [5]: 44%
Population Mitotic Cells (%) [5]: 69%
Population Normal (%) [5]: 96%
Population Pyknosed Nuclei (%) [5]: 15%
Population Tubulin-Different-Phenotype (%) [5]: 24%
Total Cell Count [5]: 456
Population Apoptotic (%) [6]: 45%
Population Fragmented Nuclei (%) [6]: 6%
Population Healthy Nuclei (%) [6]: 78%
Population Hoechst High Intensity Objects (%) [6]: 10%
Population Mitochondria Different-Phenotype (%) [6]: 37%
Population Mitotic Cells (%) [6]: 54%
Population Normal (%) [6]: 89%
Population Pyknosed Nuclei (%) [6]: 14%
Population Tubulin-Different-Phenotype (%) [6]: 9%
Total Cell Count [6]: 418
Population Apoptotic (%) [7]: 25%
Population Fragmented Nuclei (%) [7]: 10%
Population Healthy Nuclei (%) [7]: 77%
Population Hoechst High Intensity Objects (%) [7]: 4%
Population Membrane Permeable-Phenotype (%) [7]: 0%
Population Mitochondria Different-Phenotype (%) [7]: 29%
Population Mitotic Cells (%) [7]: 74%
Population Normal (%) [7]: 95%
Population Pyknosed Nuclei (%) [7]: 12%
Population Tubulin-Different-Phenotype (%) [7]: 29%
Total Cell Count [7]: 650
Population Apoptotic (%) [8]: 49%
Population Healthy Nuclei (%) [8]: 75%
Population Hoechst High Intensity Objects (%) [8]: 9%
Population Mitochondria Different-Phenotype (%) [8]: 50%
Population Mitotic Cells (%) [8]: 50%
Population Normal (%) [8]: 90%
Population Pyknosed Nuclei (%) [8]: 14%
Population Tubulin-Different-Phenotype (%) [8]: 26%
Total Cell Count [8]: 462
Population Apoptotic (%) [9]: 23%
Population Fragmented Nuclei (%) [9]: 11%
Population Healthy Nuclei (%) [9]: 82%
Population Hoechst High Intensity Objects (%) [9]: 2%
Population Membrane Permeable-Phenotype (%) [9]: 1%
Population Mitochondria Different-Phenotype (%) [9]: 22%
Population Mitotic Cells (%) [9]: 76%
Population Normal (%) [9]: 97%
Population Pyknosed Nuclei (%) [9]: 6%
Population Tubulin-Different-Phenotype (%) [9]: 15%
Total Cell Count [9]: 730
Population Apoptotic (%) [10]: 33%
Population Fragmented Nuclei (%) [10]: 15%
Population Healthy Nuclei (%) [10]: 79%
Population Mitochondria Different-Phenotype (%) [10]: 16%
Population Mitotic Cells (%) [10]: 66%
Population Pyknosed Nuclei (%) [10]: 4%
Population Tubulin-Different-Phenotype (%) [10]: 10%
Total Cell Count [10]: 697
Population Apoptotic (%) [11]: 36%
Population Fragmented Nuclei (%) [11]: 12%
Population Healthy Nuclei (%) [11]: 80%
Population Hoechst High Intensity Objects (%) [11]: 3%
Population Membrane Permeable-Phenotype (%) [11]: 1%
Population Mitochondria Different-Phenotype (%) [11]: 17%
Population Mitotic Cells (%) [11]: 63%
Population Normal (%) [11]: 96%
Population Pyknosed Nuclei (%) [11]: 7%
Population Tubulin-Different-Phenotype (%) [11]: 18%
Total Cell Count [11]: 883
Population Fragmented Nuclei (%) [12]: 16%
Population Healthy Nuclei (%) [12]: 75%
Population Hoechst High Intensity Objects (%) [12]: 4%
Population Membrane Permeable-Phenotype (%) [12]: 0%
Population Mitochondria Different-Phenotype (%) [12]: 36%
Population Normal (%) [12]: 95%
Population Tubulin-Different-Phenotype (%) [12]: 17%
Total Cell Count [12]: 649
